Screens deposited in PubChem by several laboratories.
Only some compounds are listed: those with a hit (about 2% of all), similar ones and a draw of the others.
CAL PDZ FP-1 – CAL PDZ peptide-binding inhibitors, primary screen, biochemical, fluorescence polarization, Cer-tagged CAL PDZ, HTS; Golgi-associated PDZ and coiled-coil motif-containing protein (Homo sapiens), Q9HD26; purified CAL PDZ, TMR-peptide fluorescence polarization, 1 h; 330,000 tested, 0.02% active; inhibition, % at 20 µM;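 active means highest replicate inhibition of at least 40%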
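Material: tagged CAL PDZ protein CerCALP, purified; buffer or medium: sodium phosphate/NaCl buffer pH 7.4 with TCEP, IgG, Thesit; also added: fluorescent TMR peptide probe; schedule: 1 h incubation at room temperature before polarization reading; technique: fluorescence polarization from S- and P-plane intensities, G-factor corrected; control set: unlabelled peptide and DMSO controls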
PKA-R1A act – activators of PKA-R1A holoenzyme, primary screen, biochemical, fluorescence polarization, Cy5-IP20, bovine R1A, mouse PKAc | cAMP-dependent protein kinase type I-alpha regulatory subunit (Bos taurus) + … | PKA-R1A dissociation; scaled: DMSO 0%, 113 µM cGMP 100% | activation, % at 11.4 µM | 340,000 tested, 0.083% active | AID 504707, 2011;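 active means percent activation above the mean of all tested compounds plus 3 SD, cut at about 19% in these data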;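 further: higher means more PKAc released from R1A so a rise in polarization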
dFosB act-1 – activators of delta FosB homodimer, primary screen, biochemical, fluorescence polarization, TAMRA-CDK5 oligo, single point. activation, % at 25 µM. 340,000 tested, 0.99% active. purified delta FosB; percent of positive-control signal above neutral wells. Protein FosB (Mus musculus), P13346;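 active means mean activation above about 17%, with every replicate also reaching it, limit read from the data, passing the limit was not always enough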
CAL PDZ FP-2 – untagged CAL PDZ binding inhibitors, primary screen, biochemical, fluorescence polarization, HTS. purified CAL PDZ, TMR-peptide fluorescence polarization, 1 h. AID 602252, 2012. 300,000 tested, 0.92% active. inhibition, % at 24.9 µM;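 active means mean inhibition of at least 30% with at least half of replicates also reaching 30%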
PKA-R2B act – activators of PKA-R2B holoenzyme, primary screen, biochemical, fluorescence polarization, Cy5-IP20, human | cAMP-dependent protein kinase catalytic subunit beta (Homo sapiens) + cAMP-dependent … | PKA-R2B holoenzyme dissociation; R2B truncated from residue 108, S112A mutant; 0% DMSO only, 100% 113 µM cGMP | activation, % at 11.4 µM | 340,000 tested, 0.079% active | AID 504700, 2011;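 active means activation above a cutoff set at the mean over all compounds plus 3 SD, cut at about 18% in these data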;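 further: higher means more holoenzyme dissociation and a rise in polarization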
NTR1 agonist – agonists of human NTR1, primary screen, imaging, U2OS cells, beta-arrestin-GFP, high content. 330,000 tested, 0.17% active. activation, % at 20 µM. NTR1-U2OS beta-arrestin-GFP spot imaging, agonist mode;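 active means activation at or above 40% of the spot to cytoplasm intensity ratio, with at least 20 cells analyzed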
Target sequence (P30989 whole entry, looked up): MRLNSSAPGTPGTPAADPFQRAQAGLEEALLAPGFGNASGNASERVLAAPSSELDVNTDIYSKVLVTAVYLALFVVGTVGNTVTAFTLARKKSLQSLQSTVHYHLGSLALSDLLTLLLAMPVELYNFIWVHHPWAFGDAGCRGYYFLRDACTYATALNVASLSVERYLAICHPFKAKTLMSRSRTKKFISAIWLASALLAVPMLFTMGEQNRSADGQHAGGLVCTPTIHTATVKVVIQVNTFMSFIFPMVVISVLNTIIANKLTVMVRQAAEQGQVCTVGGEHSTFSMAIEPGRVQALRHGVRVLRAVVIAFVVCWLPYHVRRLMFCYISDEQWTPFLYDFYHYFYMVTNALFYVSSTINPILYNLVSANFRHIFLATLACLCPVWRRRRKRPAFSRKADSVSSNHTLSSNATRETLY
NTR1 ag confirm – NTR1 agonists, single-dose retest, confirmation, imaging, U2OS cells, beta-arrestin-GFP, single concentration | activation, % at 20 µM | AID 504550, 2011 | NTR1-U2OS beta-arrestin-GFP translocation imaging | 480 tested, 38% active | shares compounds with NTR1 agonist;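 active means mean activation at 20 µM of at least 40%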
dFosB act-2 – activators of mouse delta FosB DNA binding, confirmation, biochemical, fluorescence polarization, TAMRA-CDK5 oligo, cherry-picked samples; shares compounds with dFosB act-1; purified delta FosB; normalised: neutral wells 0, positive control 100; 2,400 tested, under 10 active; activation, % at 24.9 µM;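 active means highest replicate activation at or above 34% and every replicate reaching that threshold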;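 further: higher polarization means more probe DNA bound by delta FosB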
R2B FP artifact – fluorescence polarization artefacts, biochemical, artefact control for PKA-R2B activator project. shares compounds with PKA-R2B act. FP artifact counterscreen. activation, % at 11.4 µM. 270 tested, 6% active. AID 504796, 2011; in the data active means activation above about 20%;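 further: Cy5 labelled IP20 peptide probe with compound but no PKA protein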
PKA-R2B act conf – activators of PKA-R2B holoenzyme, confirmation, biochemical, fluorescence polarization, human; shares compounds with PKA-R2B act; activation, % at 11.4 µM; PKA-R2B complex, activation; AID 504797, 2011; 270 tested, 9% active; in the data active means activation above about 19%
R1A FP artifact – FP signal interference without PKA proteins, confirmation, artefact control for PKA-R1A activator project, biochemical, fluorescence polarization, triplicate; shares compounds with PKA-R1A act; Cy5-IP20 peptide alone, fluorescence polarization artifact counterscreen; activation, % at 11.4 µM; 280 tested, 7% active; AID 504799, 2011;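 active means mean activation over triplicate runs exceeds the adjusted cutoff derived for the parent primary screen, cut at about 19% in these data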;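 further: no PKA protein present so any polarization rise reflects compound interference; higher means stronger polarization artifact and likely false positive in parent screen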
PKA-R1A confirm – activators of PKA-R1A holoenzyme, confirmation, biochemical, fluorescence polarization, Cy5-IP20, triplicate. shares compounds with PKA-R1A act. PKA-R1A holoenzyme dissociation. activation, % at 11.4 µM. 280 tested, 9% active. AID 504800, 2011;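 active means mean activation over replicate wells exceeds the adjusted hit threshold taken from the earlier primary screen, cut at about 20% in these data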
Of the large screens only hits and unclear results are named; the others gave an inactive call (follow-up assays come after a bar, where shown).

CN(C(=O)c1ccc(Cl)nc1)C1(c2ccccc2Cl)CCCCC1=O (stereo not drawn)	PKA-R2B act 21 | R2B FP artifact inactive | PKA-R2B act conf inactive
CN1C(=O)CN=C(c2ccc[nH]2)c2cc(Cl)ccc21 (tested in a mixture with another compound)	none (no result: CAL PDZ FP-1, dFosB act-1, CAL PDZ FP-2, NTR1 agonist)
CCN1CCC(N(C)C2CCCCC2)CC1	none
N=C(N)c1c(O)n(C2CCCCC2)c(=O)n(C2CCCCC2)c1=O	NTR1 agonist 54 | NTR1 ag confirm inactive
COC(=O)C[C@]1(C(=O)OC)CN(C#N)N(c2ccc(Cl)cc2)C12c1ccccc1-c1ccccc12	NTR1 agonist 41 | NTR1 ag confirm 62
CC(C)Oc1cccc(C(=O)C2CCCN(Cc3ccon3)C2)c1 (stereo not drawn)	CAL PDZ FP-2 65
NCCNc1ccc([N+](=O)[O-])c2cccnc12	dFosB act-1 16 (no result: CAL PDZ FP-2) | dFosB act-2 inactive
O=C1NC(=O)N(c2ccccc2F)C(=O)/C1=C/c1cn(CC(=O)N2CCOCC2)c2ccccc12	NTR1 agonist 42 (no result: CAL PDZ FP-1, PKA-R1A act, dFosB act-1, CAL PDZ FP-2, PKA-R2B act) | NTR1 ag confirm inactive
Cc1ccc(-c2cc(-c3ccccc3)cc(-c3ccccc3)[n+]2-c2ccccc2)cc1	NTR1 agonist 50 | NTR1 ag confirm 82
O=C1NC(=O)C(=Cc2ccc(SC3CCCCC3)o2)C(=O)N1	NTR1 agonist 50 | NTR1 ag confirm 68
CC1=NN(Cc2c[nH]c3ccccc23)C(C)(C)C1	none
CC1CC2C(C(O)CC3(C)C(O)CCC23)C2(C)CCC(=O)C=C12 (stereo not drawn)	none (no result: NTR1 agonist)
N=c1sccn1Cc1ccccc1F	none (no result: CAL PDZ FP-1, NTR1 agonist)
CCN1C(=O)NC(=O)/C(=C\c2cn(CC(=O)N3CCCC3)c3ccccc23)C1=O	none
CCC(CO)(C(=O)OC1C[N+]2(C)CCC1CC2)c1ccccc1 (stereo not drawn)	PKA-R2B act 20 | R2B FP artifact inactive | PKA-R2B act conf inactive
COC(=O)[C@@H]1[C@@H](C(=O)OC)C2(c3ccccc3-c3ccccc32)N(c2ccc(Cl)cc2)N1C#N	none
O=C(NC1CCCCC1)[C@@H]1CC=C[C@@H]2CCN(Cc3ccccc3)C(=O)[C@@H]21	none
COC(=O)C(C)NC(=S)N1CC2C[C@@H](C1)Cn1c2cccc1=O (stereo partly drawn)	none
COc1ccc(OC)c(N=Cc2c(O)n(Cc3ccccc3)c(=S)[nH]c2=O)c1	NTR1 agonist 59 (no result: CAL PDZ FP-2) | NTR1 ag confirm 65
O=c1c(C=NCCN2CCNCC2)c(O)n(C2CCCCC2)c(=O)n1C1CCCCC1	dFosB act-1 41 (no result: CAL PDZ FP-1)
O=C1NC(=O)N(c2ccccc2)C(=O)/C1=C\C=C\c1ccccc1	NTR1 agonist 74 (no result: PKA-R1A act, CAL PDZ FP-2, PKA-R2B act) | NTR1 ag confirm 49
CSc1ncc(CN2CCCC(C(=O)c3cccc(Cl)c3)C2)cn1 (stereo not drawn)	CAL PDZ FP-2 48
O=c1c(C=NCc2cccs2)c(O)n(C2CCCCC2)c(=O)n1C1CCCCC1	none (no result: CAL PDZ FP-1)
CC(C)CCNC(=O)c1c(N)n(CC2CCCO2)c2nc3ccccc3nc12 (stereo not drawn)	NTR1 agonist 43 | NTR1 ag confirm inactive
COc1ccc(-c2[nH]ncc2CNC(C)Cc2cccc(C)n2)cc1F (stereo not drawn)	none
O=C(COc1ccccc1Cl)N1CCCC(N2CCN(c3ccc(F)cc3)CC2)C1 (stereo not drawn)	PKA-R1A act 19 | R1A FP artifact inactive | PKA-R1A confirm inactive
Cc1ccc(-c2cc(-c3ccc(C)cc3)[n+](-c3ccccc3)c(-c3ccc(C)cc3)c2)cc1	none
Cc1cc(C=C2C(=O)N(C)C(=S)N(C)C2=O)c(C)n1-c1cccnc1	none
Cc1cc(C)n2nc(SC(C)C(=O)N3CCC4(CC3)OCCO4)nc2n1 (stereo not drawn)	none (no result: CAL PDZ FP-2)
O=C(COc1ccc(Cl)cc1)N1CCN(C/C=C/c2ccccc2)CC1	none
CC1CC(C)CN(C(=O)COC(=O)c2cn(C)c3ccccc23)C1 (stereo not drawn)	none
CCOP(=O)(OCC)c1cc(CC)ccc1O	none
c1ccc(-c2cc(-c3ccccc3)[n+](-c3ccccc3)c(-c3ccccc3)c2)cc1	NTR1 agonist 67 | NTR1 ag confirm 65
CC1=CP(=O)(Oc2ccc([N+](=O)[O-])cc2)CC1 (stereo not drawn)	PKA-R1A act 19 (no result: CAL PDZ FP-1, dFosB act-1, CAL PDZ FP-2, NTR1 agonist) | R1A FP artifact inactive | PKA-R1A confirm inactive
COc1ccc(-c2ccc(OC)c(OC)c2OC)cc1	none (no result: NTR1 agonist)
